According to ChEMBL document CHEMBL1255401, “Penicillin sulfone inhibitors of class D beta-lactamases” (Antimicrob Agents Chemother, 2010):

Assays:
[1] = Ratio of Kcat to Km for Beta-lactamase OXA-1 expressed in Escherichia coli BL21 (DE3)
Outline: (§1)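 OXA-1 from E. coli BL21(DE3) with pET 12a(+) blaOXA-1, IPTG-induced (0.2 mM), released with lysozyme/EDTA, purified by preparative isoelectric focusing. Continuous spectrophotometric hydrolysis assays of oxacillin, ampicillin, nitrocefin and cephaloridine at room temperature in 50 mM sodium phosphate with 20 mM bicarbonate, run in triplicate. Initial rates versus substrate concentration fitted to give kcat, Km and kcat/Km.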

[2] = Activity of Beta-lactamase OXA-1 expressed in Escherichia coli BL21 (DE3); outline: as §1
[3] = Inhibition of Beta-lactamase OXA-14 expressed in Escherichia coli BL21 (DE3) by nitrocefin hydrolysis assay
Outline: (§2)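 Competition assay at room temperature in 50 mM sodium phosphate with 20 mM bicarbonate, run in triplicate. Enzyme at 11 nM, reporter substrate 50 μM nitrocefin, inhibitor at 4 μM to 9 mM depending on inhibitor and enzyme. Initial velocities taken immediately after mixing, 1/v plotted against [I] and fitted linearly. Ki obtained as y-intercept divided by slope.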

[4] = Inhibition of Beta-lactamase OXA-24/40 expressed in Escherichia coli BL21 (DE3) by nitrocefin hydrolysis assay; outline: as §2
Escherichia coli = assay: Antibacterial activity against Escherichia coli DH10B harboring RGN238 plasmid containing Beta-lactamase OXA-1 at 4 ug/ml in presence of increasing concentrations of piperacillin by broth agar dilution assay; type: functional
Outline: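 Lysogeny broth agar dilution MIC on E. coli DH10B carrying plasmid RGN238 with blaOXA-1. Piperacillin tested at increasing concentrations with the inhibitor held at a constant 4 μg/ml. Plates inoculated by Steers replicator with 10 μl of a diluted overnight culture containing 10^4 CFU.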

[5] = Inhibition of Beta-lactamase OXA-1 expressed in Escherichia coli BL21 (DE3) by nitrocefin hydrolysis assay; outline: as §2
[6] = Inhibition of Beta-lactamase OXA-17 expressed in Escherichia coli BL21 (DE3) by nitrocefin hydrolysis assay; outline: as §2
[7] = Inhibition of Beta-lactamase OXA-10 expressed in Escherichia coli BL21 (DE3) by nitrocefin hydrolysis assay; outline: as §2

## O=C(Cc1cccs1)N[C@@H]1C(=O)N2C(C(=O)[O-])=C(C[n+]3ccccc3)CS[C@H]12
[1]
  kcat/Km: 210000 M⁻¹ s⁻¹
[2]
  Km: 80 µM
  kcat: 16 s⁻¹

## C[C@]1(Cn2ccnn2)[C@H](C(=O)O)N2C(=O)C[C@H]2S1(=O)=O [TAZOBACTAM]
[3]
  Ki: 30 µM
[4]
  Ki: 271 µM
Escherichia coli
  MIC: 512 µg/mL
[5]
  Ki: 585 µM
[6]
  Ki: 40 µM
[7]
  Ki: 170 µM

## O=C(Cc1cccs1)N[C@@H]1C(=O)N2C(C(=O)O)=C(/C=C/c3ccc([N+](=O)[O-])cc3[N+](=O)[O-])CS[C@H]12
[1]
  kcat/Km: 1e+07 M⁻¹ s⁻¹
[2]
  Km: 9 µM
  kcat: 94 s⁻¹

## Cc1onc(-c2ccccc2)c1C(=O)N[C@@H]1C(=O)N2[C@@H]1SC(C)(C)[C@@H]2C(=O)O
[1]
  kcat/Km: 1.9e+07 M⁻¹ s⁻¹
[2]
  Km: 31 µM
  kcat: 577 s⁻¹

## CC1(C)S[C@@H]2[C@H](NC(=O)[C@H](N)c3ccccc3)C(=O)N2[C@H]1C(=O)O
[1]
  kcat/Km: 6e+06 M⁻¹ s⁻¹
[2]
  Km: 64 µM
  kcat: 357 s⁻¹

## CC(=O)OC[C@@]1(C)[C@H](C(=O)O)N2C(=O)/C(=C/c3ccccn3)[C@H]2S1(=O)=O
[3]
  Ki: 4 µM
[4]
  Ki: 2.4 µM
[5]
  Ki: 1.4 µM
[6]
  Ki: 0.87 µM
[7]
  Ki: 17 µM

## C[C@]1(COC(=O)Cc2ccc(O)c(O)c2)[C@H](C(=O)O)N2C(=O)/C(=C/c3ccccn3)[C@H]2S1(=O)=O
[3]
  Ki: 1.4 µM
[4]
  Ki: 0.65 µM
Escherichia coli
  MIC: 128 µg/mL
[5]
  Ki: 0.7 µM
[6]
  Ki: 0.2 µM
[7]
  Ki: 8 µM

## O=C(O)[C@H]1/C(=C/CO)O[C@@H]2CC(=O)N21 [CLAVULANIC ACID]
[3]
  Ki: 19 µM
[4]
  Ki: 51 µM
[5]
  Ki: 195 µM
[6]
  Ki: 45 µM
[7]
  Ki: 104 µM
